Test results published in ChEMBL document CHEMBL3526106, “Cytochrome P450 regulation by α-tocopherol in Pxr-null and PXR-humanized mice” (Drug Metab Dispos, 2013).

Experiments:
[1] = tested on: Mus musculus; test: Drug level in male PXR null mouse treated with 500 mg/kg for 7 to 14 days dosed through vitamin E-deficient base diet by UPLC-ESI-QTOFMS method based metabolomics analysis; type: ADME, organism-based; parameters: dose 500 mg/kg; conditions: in vivo, po
[2] = tested on: Mus musculus; test: Drug level in male wild type mouse treated with 500 mg/kg for 7 to 14 days dosed through vitamin E-deficient base diet by UPLC-ESI-QTOFMS method based metabolomics analysis; type: ADME, organism-based; parameters: dose 500 mg/kg; conditions: in vivo, po
[3] = tested on: Mus musculus; test: Drug level in male PXR-humanized mouse treated with 500 mg/kg for 7 to 14 days dosed through vitamin E-deficient base diet by UPLC-ESI-QTOFMS method based metabolomics analysis; type: ADME, organism-based; parameters: dose 500 mg/kg; conditions: in vivo, po
[4] = tested on: Ugt1a10; test: Induction of Ugt1a10 gene expression in wild type mouse liver at 50 mg/kg dosed through gavage daily for 4 days by qPCR method; type: ADME, organism-based; parameters: dose 50 mg/kg; conditions: po, read-out: FC
[5] = tested on: Ugt1a9; test: Induction of Ugt1a9 gene expression in wild type mouse liver at 50 mg/kg dosed through gavage daily for 4 days by qPCR method; type: ADME, organism-based; parameters: dose 50 mg/kg; conditions: po, read-out: FC
[6] = tested on: Cyp2b10; test: Induction of Cyp2b10 gene expression in wild type mouse liver at 50 mg/kg dosed through gavage daily for 4 days by qPCR method; type: ADME, organism-based; parameters: dose 50 mg/kg; conditions: po, read-out: FC
[7] = tested on: Cyp2c29; test: Induction of Cyp2c29 gene expression in male PXR null mouse liver at 50 mg/kg dosed through gavage daily for 4 days by qPCR method; conditions: po, read-out: FC
[8] = tested on: Ugt2b5; test: Induction of Ugt2b5 gene expression in wild type mouse liver at 50 mg/kg dosed through gavage daily for 4 days by qPCR method; type: ADME, organism-based; parameters: dose 50 mg/kg; conditions: po, read-out: FC
[9] = tested on: Ugt1a1; test: Induction of Ugt1a1 gene expression in wild type mouse liver at 50 mg/kg dosed through gavage daily for 4 days by qPCR method; type: ADME, organism-based; parameters: dose 50 mg/kg; conditions: po, read-out: FC
[10] = tested on: Mus musculus; test: Reduction in Ugt1a6b gene expression in PXR-humanized mouse liver at 10 mg/kg dosed through gavage daily for 4 days by qPCR method; conditions: in vivo, po, 96 h
[11] = tested on: Mus musculus; test: Reduction in Ugt1a6b gene expression in wild type mouse liver at 50 mg/kg dosed through gavage daily for 4 days by qPCR method; type: ADME, organism-based; parameters: dose 50 mg/kg; conditions: in vivo, po, 96 h
[12] = target: T1, PXR (Nuclear receptor subfamily 1 group I member 2) (Mus musculus, UniProt O54915); test: Activation of mouse PXR expressed in human HepG2 cells at 10 uM after 24 hrs by firefly luciferase DR3 reporter gene assay; type: ADME, cell-based; conditions: human HepG2 cells expressing mouse PXR, read-out: FC
T1 sequence (O54915 whole entry): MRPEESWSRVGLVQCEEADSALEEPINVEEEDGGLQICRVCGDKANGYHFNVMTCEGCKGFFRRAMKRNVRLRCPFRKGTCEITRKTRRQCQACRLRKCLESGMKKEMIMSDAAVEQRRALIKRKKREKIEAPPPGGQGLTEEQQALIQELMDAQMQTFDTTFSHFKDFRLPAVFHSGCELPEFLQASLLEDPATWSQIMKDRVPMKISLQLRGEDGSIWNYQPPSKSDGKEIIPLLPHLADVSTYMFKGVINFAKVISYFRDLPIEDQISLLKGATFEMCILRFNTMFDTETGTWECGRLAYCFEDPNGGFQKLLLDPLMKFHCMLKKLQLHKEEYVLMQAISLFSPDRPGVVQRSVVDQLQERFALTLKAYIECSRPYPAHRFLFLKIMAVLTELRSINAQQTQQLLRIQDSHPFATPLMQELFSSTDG
Summary of the method: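 HepG2 cells grown in DMEM + 10% FBS were transfected with 10 ng mouse PXR, 100 ng DR3 firefly luciferase reporter and 2 ng Renilla pRL-SV40. Compound in DMSO was added 24 h after transfection and left for 24 h. Dual luciferase was then read, firefly normalized to Renilla per well, and expressed as fold over DMSO control.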

[13] = tested on: Cyp2c29; test: Induction of Cyp2c29 gene expression in wild type mouse liver at 50 mg/kg dosed through gavage daily for 4 days by qPCR method; type: ADME, organism-based; parameters: dose 50 mg/kg; conditions: po, read-out: FC
[14] = tested on: Mus musculus; test: Reduction in Ugt1a6a gene expression in PXR-humanized mouse liver at 10 mg/kg dosed through gavage daily for 4 days by qPCR method; conditions: in vivo, po, 96 h
[15] = tested on: Cyp2c55; test: Induction of Cyp2c55 gene expression in wild type mouse liver at 50 mg/kg dosed through gavage daily for 4 days by qPCR method; type: ADME, organism-based; parameters: dose 50 mg/kg; conditions: po, read-out: FC
[16] = tested on: Ugt2b34; test: Induction of Ugt2b34 gene expression in wild type mouse liver at 50 mg/kg dosed through gavage daily for 4 days by qPCR method; type: ADME, organism-based; parameters: dose 50 mg/kg; conditions: po, read-out: FC
[17] = tested on: Cyp3a11; test: Induction of Cyp3a11 gene expression in wild type mouse liver at 50 mg/kg dosed through gavage daily for 4 days by qPCR method; type: ADME, organism-based; parameters: dose 50 mg/kg; conditions: po, read-out: FC
[18] = tested on: Ugt1a10; test: Induction of Ugt1a10 gene expression in PXR null mouse liver at 50 mg/kg dosed through gavage daily for 4 days by qPCR method; type: ADME, organism-based; parameters: dose 50 mg/kg; conditions: po, read-out: FC

Structure (SMILES)	Drug metabolism [1]	Drug metabolism [2]	Drug metabolism [3]	fold induction at 96 h [4]	fold induction at 96 h [5]	fold induction at 96 h [6]	fold induction at 96 h [7]	fold induction at 96 h [8]	fold induction at 96 h [9]	fold change (FC) [10]	fold change (FC) [11]	fold induction at 24 h, 10 µM [12]	fold induction at 96 h [13]	fold change (FC) [14]	fold induction at 96 h [15]	fold induction at 96 h [16]	fold induction at 96 h [17]	fold induction at 96 h [18]
CN1CC(=O)NC1=N [CREATININE]	metabolite_detected	metabolite_detected	metabolite_detected															
CC(=O)[C@H]1[C@H](C#N)C[C@H]2[C@@H]3CC=C4C[C@@H](O)CC[C@]4(C)[C@H]3CC[C@@]21C [PREGNENOLONE CARBONITRILE]				2.8	9.4	160	1.6	1.4	3.1	1.8	1.3	9.5	9.2	2	303	3.2	20.9	1.8
